Compound activity (PubChem)
In the library only some 3.1% were active in any assay of this set; here they are far more common.
KCNK3 block – human KCNK3 channel inhibition, primary screen; O14649; B-score at 10 µM; hit rate 0.84% among 340,000; CHO-KCNK3 thallium flux, FluxOR fluorescence; hits give low values; AID 602410;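 active = B-score under library mean minus 4 SD, starting fluorescence ratio at most library mean plus 5 SD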;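 note: more negative B-score means stronger inhibition of thallium flux through KCNK3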
hERG rescue – hERG (human) protection from proarrhythmic block; CHO-hERG, FluxOR thallium flux, dofetilide IC70 present; activation (rescue from dofetilide block), less the hit threshold, % at 10 µM; hit rate 0.51% among 310,000; AID 1511;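 active = activation above the mean of controls blocked by dofetilide plus 5 SD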;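 note: thallium influx through hERG after potassium depolarization seen as dye fluorescence rise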
KCNQ1 pot – potentiates or activates the human KCNQ1 potassium channel | P51787 | CHO-K1 KCNQ1, thallium flux FluxOR fluorescence; hits give high values | B-score at 10 µM | hit rate 0.35% among 310,000;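 active = fluorescence ratio B-score, a plate-corrected score, at least three library SD, with initial intensity B-score within 5 SD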
Target sequence (P51787 whole entry, looked up): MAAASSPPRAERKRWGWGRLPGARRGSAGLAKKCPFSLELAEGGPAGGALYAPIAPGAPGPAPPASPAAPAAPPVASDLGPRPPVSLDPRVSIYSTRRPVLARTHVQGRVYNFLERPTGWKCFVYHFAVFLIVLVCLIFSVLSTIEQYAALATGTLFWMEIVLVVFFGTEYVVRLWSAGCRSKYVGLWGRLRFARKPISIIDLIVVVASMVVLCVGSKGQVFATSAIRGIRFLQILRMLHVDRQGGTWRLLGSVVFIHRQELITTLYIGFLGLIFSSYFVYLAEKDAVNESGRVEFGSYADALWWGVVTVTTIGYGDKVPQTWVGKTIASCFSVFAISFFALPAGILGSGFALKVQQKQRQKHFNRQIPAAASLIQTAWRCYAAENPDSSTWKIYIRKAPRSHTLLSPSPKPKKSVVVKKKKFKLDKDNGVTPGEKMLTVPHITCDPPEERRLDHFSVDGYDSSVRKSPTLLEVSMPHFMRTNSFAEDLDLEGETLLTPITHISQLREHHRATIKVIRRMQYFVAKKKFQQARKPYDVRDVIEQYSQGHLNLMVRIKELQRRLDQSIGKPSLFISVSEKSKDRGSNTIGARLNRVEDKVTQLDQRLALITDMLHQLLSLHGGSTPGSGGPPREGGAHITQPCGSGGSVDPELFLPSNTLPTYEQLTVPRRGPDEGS
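System: CHO-K1 cells stably expressing KCNQ1 / Medium: assay buffer for compound exposure, DMSO matched across wells / Reagent: thallium- and potassium-containing depolarizing buffer / Compound: one concentration, matched DMSO / Incubation: 20 min compound pretreatment at room temperature / Measured by: kinetic FluxOR fluorescence, 10 s baseline plus 110 s post-stimulus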
KCNK9 inh – human KCNK9 channel inhibition | Q9NPC2 | HEK293 KCNK9, FluxOR thallium flux fluorescence; hits give low values | B-score at 10 µM | hit rate 1.2% among 310,000;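 active = ratio B-score over 3 SD below the library mean, with starting fluorescence within 5 SD of its mean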;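 note: negative B-score means less thallium flux so channel inhibition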
KCNQ1 inh – blocks the human KCNQ1 potassium channel; P51787; CHO-K1 KCNQ1, FluxOR thallium flux fluorescence; hits give high values; B-score at 10 µM; hit rate 1.3% among 310,000;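 active = compounds whose thallium flux B-score, printed positive for inhibition, exceeds three library SD while starting fluorescence stays within three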;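 note: channel opened by potassium depolarization with thallium stimulus after 20 min compound exposure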
The depositor's hits bear a star; i = inactive; / = no result given.

SMILES	KCNK3 block	hERG rescue	KCNQ1 pot	KCNK9 inh	KCNQ1 inh
CC(C)CN1C(=O)/C(=C/c2cccs2)NC1=S	i	48.7*	55*	i	i
COc1ccc2ncc(S(=O)(=O)c3ccccc3)c(N3CCN(c4ccccc4)CC3)c2c1	i	-5.3	i	i	i
COc1cc(/C=C/c2ccc3c(Br)cc(Br)c(O)c3n2)ccc1O	i	4.7*	i	i	i
CCOC(=O)C1CCCN(C(=O)c2ccc(Cn3c(=S)[nH]c4cc(C(=O)OC)ccc4c3=O)cc2)C1 (stereo unspecified)	i	6.6*	i	i	i
CCc1ccc(OCc2ccc(C(=O)O)o2)cc1	i	5.2*	i	i	i
CCN(CC)CCN(C(=O)c1ccc2c(c1)CCCC2)c1nc2ccc(C)cc2s1	i	-30.6	i	i	12*
O=C(NC(=S)NNC(=O)[C@H]1C[C@@H]1c1ccccc1)c1ccc(F)cc1	i	-23.4	i	i	6*
O=C1S/C(=C\c2ccc(O)c([N+](=O)[O-])c2)C(=O)N1Cc1cccc([N+](=O)[O-])c1	i	-8.8	i	i	11*
Cc1cc(C(C)(C)C)oc1C(=O)N(CC(=O)NC1CCCC1)c1cccc(C(F)(F)F)c1	-9.02*	0.0	i	-7.96*	i
O=C(NC(=S)Nc1ccccc1N1CCCC1)c1ccc(F)cc1	i	-9.4	i	i	i
CC(=O)c1ccc(S(=O)(=O)N2CCN(CCOc3ccccc3)CC2)cc1	i	/	/	/	/
Cc1cccc(-c2cc3nc4c(c(N5CCOCC5)n3n2)CCCC4)c1	i	-7.0	i	i	i
CCN(C(=O)c1ccc(C(C)(C)C)cc1)c1nnc(Cn2nnc3ccccc32)s1	i	-20.5	i	i	7*
O=c1c2c(-c3cccs3)csc2ncn1-c1ccc(Br)cc1	i	-0.7	i	i	i
O=C(/C=C\c1cn(-c2ccccc2)nc1-c1ccccc1)Nc1nccs1	i	-4.5	i	-7.96*	i
Cc1cc(C(C)(C)C)cc(C)c1CCNC(=O)c1c(C)noc1C	i	/	/	/	/
Cc1ccc(S(=O)(=O)NCc2ccccn2)c(C)c1C	i	-9.2	i	i	i
COC(=O)C1=NN(C(=O)c2ccc(C)cc2)C(O)(c2ccc(Cl)cc2)C1 (stereo unspecified)	/	50.2*	37*	i	i
O=C(N/N=C/c1c(O)n(-c2ccc(Cl)cn2)c(=O)c2ccccc12)C1CC1	i	-2.9	i	i	i
COc1cc(CC(=O)OCC(=O)c2c[nH]c3ccccc23)cc(OC)c1OC	i	/	/	/	/
Cc1ccc(NC(=O)CC(O)(C(F)(F)F)C(F)(F)F)c(Br)c1	i	-10.6	i	i	6*
CC(=O)c1ccc2c(c1)c(C#N)c1ccccc1[n+]2[O-]	i	-22.6	i	i	11*
COc1ccccc1N(CC(=O)NCCSCc1ccc(Cl)cc1)S(C)(=O)=O	i	-3.5	i	i	i
Cc1cccn2c(=O)c3cc(C(=O)NC4CCCCC4)c(=N)n(Cc4ccccc4)c3nc12	i	-15.3	i	i	7*
c1ccc(C2OC3c4cccc5cccc(c45)C3N2c2ccccc2)cc1 (stereo unspecified)	i	-13.0	i	-7.88*	i
SMILES	KCNK3 block	hERG rescue	KCNQ1 pot	KCNK9 inh	KCNQ1 inh
CCc1ccc(NC(=O)C2=CC(c3ccc(OC)cc3)=NS(=O)(=O)N2C)cc1	i	-11.2	i	-7.62*	i
COc1ccc(OC)c(S(=O)(=O)Nc2ccc3c(c2)N(C(C)=O)CCC3)c1	i	-10.5	13*	i	i
Cn1c(=O)c(C#N)c(-c2ccc(F)cc2)c2cc(C(=O)c3cc(Cl)cc(Cl)c3O)cnc21	i	-15.5	i	i	11*
NS(=O)(=O)c1ccc(Sc2ccc3c(c2)CCC3)nc1	i	-0.6	8*	i	i
COc1ccc(-c2[nH]ncc2N=Nc2cc(C)cc(C)c2)cc1	i	-6.7	i	i	i
CC1(C)CC(=O)C2=C(C1)NC1=C(C(=O)c3ccccc31)C2c1cc([N+](=O)[O-])ccc1O (stereo unspecified)	i	-12.8	i	i	6*
CCOC(=O)c1cc(CC)sc1NC(=O)COC	i	-5.9	i	i	i
O=C(Cc1cccc2ccccc12)Nc1ccccc1	i	-6.9	i	i	i
CC1CN(S(=O)(=O)c2ccc(-c3nc4ccccc4s3)cc2)CC(C)O1 (stereo unspecified)	i	4.6*	i	i	i
CC(C)(C)c1ccccc1OCCOCCSc1ncccn1	i	-9.9	i	-7.5*	i
CC1(N2CCCCC2)CC2(O)C(=[N+]1[O-])CCC/C2=N\O (stereo unspecified)	i	-6.1	8*	i	i
O=C(NNC(=O)c1ccccc1O)c1ccc(NS(=O)(=O)c2ccc(F)c(F)c2)cc1	i	-29.1	i	i	6*
CC[C@@]1(C(=O)OC)N[C@H](CN(C)S(=O)(=O)c2ccc(OC)cc2)[C@@H]2C(=O)N(C)C(=O)[C@@H]21	i	/	/	/	/
Cc1ccc(NC(=O)CCC(=O)NNC(=O)Nc2cccc(Cl)c2)c(C)c1	i	-6.0	i	i	i
Cc1cc(NC(=O)c2ccc(Cl)cc2)c(C)cc1O	i	-7.2	i	i	i
Cc1ccc(NC(=O)COc2cccc(Oc3ccccc3)c2)cc1S(=O)(=O)N1CCOCC1	-8.81*	/	/	/	/
COc1ccc(C)cc1NC(=S)NNC(=O)c1ccccc1Cl	i	/	/	/	/
O=C(NN1C(=O)/C(=C/c2ccc(O)c([N+](=O)[O-])c2)SC1=S)c1ccccc1Cl	i	-12.3	i	i	7*
O=C(Nc1ccccc1F)NC1CC1	i	5.8*	i	i	i
O=C(CSc1nc(=O)n2ccccc2n1)Nc1ccc2c(c1)OCO2	i	-17.1	i	i	i
COc1ccc(NC(=O)CN2C(=O)NC3(CCCC3)C2=O)cc1OC	i	-4.6	i	i	i
CC1CCc2c(sc3[nH]c(=S)n(C)c(=O)c23)C1 (stereo unspecified)	i	52.4*	74*	i	i
CCOc1ccccc1C=C1SC(=S)N(CC)C1=O	-9.66*	/	/	/	/
COc1ccc(-c2csc(NC(=O)CSc3nc(C)cs3)n2)cc1	i	-8.1	i	i	i
COc1ccc(NC(=S)Nc2ccccn2)c(OC)c1	i	5.2*	i	i	i
CC[C@]12C(=O)N(C)C[C@H]([C@@H]3C(=O)N(C)C(=O)[C@@H]31)N2C(=O)c1ccc(C)cc1	i	/	/	/	/
COc1cccc(/C=C(/C(=O)OCC(=O)NC2CCCCCCC2)c2ccccc2)c1	i	-25.4	i	-9.87*	10*
